Laboratory results: ChEMBL document CHEMBL1944524, “Synthesis and structure-activity relationship of 5-pyridazin-3-one phenoxypiperidines as potent, selective histamine H(3) receptor inverse agonists” (Bioorg Med Chem Lett, 2012)

How the values were obtained:
[1] = Half life in dog liver microsomes; type: ADME, Canis lupus familiaris, Microsome
Summary of the method: (§1)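 Stability in liver microsomes from rat, dog or human; half-life (min) determined.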

[2] = Half life in human liver microsomes; type: ADME, Microsome; summary of the method: as §1
[3] = Cmax in po dosed rat; type: ADME, organism-based; design: route oral; conditions: in vivo
Histamine H3 receptor [4] = biological target: Histamine H3 receptor (Rattus norvegicus, UniProt Q9QYN8); test: Displacement of [3H]N-alpha-methylhistamine from rat histamine H3 receptor expressed in CHO cells; type: cell-based
Rattus norvegicus [5] = test: AUC in po dosed rat assessed as 5-[4-(1-cyclobutyl-piperidin-4-yloxy)-phenyl]-6-methyl-2H-pyridazin-3-one level; type: ADME, organism-based, Plasma; conditions: in vivo
[6] = Oral bioavailability in rat; type: ADME, organism-based; conditions: in vivo
Summary of the method: (§2)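 Rat PK study, dosed 1 mg/kg iv plus 10 or 5 mg/kg po. iv vehicle 3% DMSO, 30% solutol, 67% phosphate buffered saline; oral vehicle 50% Tween 80, 40% propylene carbonate, 10% propylene glycol.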

[7] = Inhibition of cytochrome P450; type: ADME
Summary of the method: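 CYP inhibition assessed against 5 CYP isoforms; IC50 determined.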

[8] = AUC in po dosed rat; type: ADME, organism-based; conditions: plasma
Rattus norvegicus [9] = test: Cmax in po dosed rat assessed as 5-[4-(1-cyclobutyl-piperidin-4-yloxy)-phenyl]-6-methyl-2H-pyridazin-3-one level; type: ADME, organism-based; design: route oral; conditions: in vivo
Histamine H3 receptor [10] = biological target: Histamine H3 receptor (Homo sapiens, UniProt Q9Y5N1); test: Displacement of [3H]N-alpha-methylhistamine from human histamine H3 receptor expressed in CHO cells; type: cell-based
[11] = Half life in rat liver microsomes; type: ADME, Microsome; summary of the method: as §1
[12] = biological target: Voltage-gated inwardly rectifying potassium channel KCNH2 (Homo sapiens, UniProt Q12809); test: Inhibition of human ERG by patch clamp assay
[13] = Volume of distribution in rat at 1 mg/kg, iv; type: ADME, organism-based; design: dose 1 mg/kg, route intravenous; conditions: in vivo; summary of the method: as §2
[14] = Tmax in rat at 5 mg/kg, po; type: ADME, organism-based; design: dose 5 mg/kg, route oral; conditions: in vivo; summary of the method: as §2
[15] = Clearance in rat at 1 mg/kg, iv; type: ADME, organism-based; design: dose 1 mg/kg, route intravenous; conditions: in vivo; summary of the method: as §2
[16] = Cmax in rat at 5 mg/kg, po; type: ADME, organism-based; design: dose 5 mg/kg, route oral; conditions: in vivo; summary of the method: as §2
[17] = AUC in rat at 5 mg/kg, po; type: ADME, organism-based; design: dose 5 mg/kg, route oral; conditions: plasma; summary of the method: as §2
[18] = Half life in rat at 1 mg/kg, iv; type: ADME, organism-based; design: dose 1 mg/kg, route intravenous; conditions: in vivo; summary of the method: as §2
[19] = Oral bioavailability in rat at 5 mg/kg; type: ADME, organism-based; conditions: in vivo; summary of the method: as §2
[20] = Ratio of drug level in brain to plasma in rat at 10 mg/kg, ip after 6 hrs; type: ADME, organism-based; design: dose 10 mg/kg, route intraperitoneal; conditions: read-out: BPR
Summary of the method: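 Brain and plasma levels measured in rat 6 h after a 10 mg/kg ip dose; value is brain/plasma ratio.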

[21] = biological target: Histamine H4 receptor (Homo sapiens) (UniProt Q9H3N8); test: Inhibition of human histamine H4 receptor at 10 uM
Summary of the method: (§3)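 Selectivity screen against human H1, H2 and H4 receptors; percent inhibition at 10 µM.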

[22] = biological target: Histamine H1 receptor (Homo sapiens) (UniProt P35367); test: Inhibition of human histamine H1 receptor at 10 uM; summary of the method: as §3
[23] = biological target: Histamine H2 receptor (Homo sapiens) (UniProt P25021); test: Inhibition of human histamine H2 receptor at 10 uM; summary of the method: as §3
[24] = biological target: T1, Muscarinic acetylcholine receptor M2 (Homo sapiens, UniProt P08172); test: Inhibition of muscarinic M2 receptor
T1 sequence (P08172 whole entry): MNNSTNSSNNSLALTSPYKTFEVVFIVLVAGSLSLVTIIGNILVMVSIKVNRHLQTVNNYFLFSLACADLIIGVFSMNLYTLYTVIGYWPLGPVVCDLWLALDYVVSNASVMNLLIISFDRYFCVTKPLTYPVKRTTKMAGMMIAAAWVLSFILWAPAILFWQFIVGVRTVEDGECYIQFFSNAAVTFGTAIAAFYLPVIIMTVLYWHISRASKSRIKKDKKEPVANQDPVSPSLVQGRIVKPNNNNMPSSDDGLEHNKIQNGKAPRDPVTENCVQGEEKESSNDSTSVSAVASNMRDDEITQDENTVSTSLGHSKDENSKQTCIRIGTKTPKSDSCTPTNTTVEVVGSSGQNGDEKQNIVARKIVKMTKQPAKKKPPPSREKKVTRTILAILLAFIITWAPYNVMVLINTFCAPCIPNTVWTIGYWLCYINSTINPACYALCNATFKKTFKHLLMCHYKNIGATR

Sequence of Histamine H3 receptor (Homo sapiens, UniProt Q9Y5N1) (Q9Y5N1 whole entry): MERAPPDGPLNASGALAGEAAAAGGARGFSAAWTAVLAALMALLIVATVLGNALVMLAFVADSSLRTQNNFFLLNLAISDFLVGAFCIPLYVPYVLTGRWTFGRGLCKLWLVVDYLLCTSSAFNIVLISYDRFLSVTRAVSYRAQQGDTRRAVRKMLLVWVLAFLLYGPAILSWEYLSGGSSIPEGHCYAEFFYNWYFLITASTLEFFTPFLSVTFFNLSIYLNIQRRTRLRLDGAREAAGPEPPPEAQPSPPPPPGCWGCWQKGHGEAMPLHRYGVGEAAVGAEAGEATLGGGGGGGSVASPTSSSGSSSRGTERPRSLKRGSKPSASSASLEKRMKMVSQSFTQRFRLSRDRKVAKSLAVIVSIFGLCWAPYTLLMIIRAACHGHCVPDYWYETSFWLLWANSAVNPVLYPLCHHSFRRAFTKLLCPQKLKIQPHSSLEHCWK
Sequence of Histamine H3 receptor (Rattus norvegicus, UniProt Q9QYN8) (Q9QYN8 whole entry): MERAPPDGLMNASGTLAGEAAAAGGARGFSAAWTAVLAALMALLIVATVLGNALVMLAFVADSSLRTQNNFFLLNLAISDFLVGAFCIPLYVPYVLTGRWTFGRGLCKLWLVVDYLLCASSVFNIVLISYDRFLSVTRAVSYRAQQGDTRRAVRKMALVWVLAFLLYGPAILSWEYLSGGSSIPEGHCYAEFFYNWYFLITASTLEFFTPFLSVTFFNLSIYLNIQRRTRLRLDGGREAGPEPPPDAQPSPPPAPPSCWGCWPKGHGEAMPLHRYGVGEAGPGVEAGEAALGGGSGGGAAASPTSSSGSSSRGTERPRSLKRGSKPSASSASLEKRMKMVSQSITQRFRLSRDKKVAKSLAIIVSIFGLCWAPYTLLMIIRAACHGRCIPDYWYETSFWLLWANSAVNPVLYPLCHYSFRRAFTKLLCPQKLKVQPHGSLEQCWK
Sequence of Voltage-gated inwardly rectifying potassium channel KCNH2 (Q12809 whole entry): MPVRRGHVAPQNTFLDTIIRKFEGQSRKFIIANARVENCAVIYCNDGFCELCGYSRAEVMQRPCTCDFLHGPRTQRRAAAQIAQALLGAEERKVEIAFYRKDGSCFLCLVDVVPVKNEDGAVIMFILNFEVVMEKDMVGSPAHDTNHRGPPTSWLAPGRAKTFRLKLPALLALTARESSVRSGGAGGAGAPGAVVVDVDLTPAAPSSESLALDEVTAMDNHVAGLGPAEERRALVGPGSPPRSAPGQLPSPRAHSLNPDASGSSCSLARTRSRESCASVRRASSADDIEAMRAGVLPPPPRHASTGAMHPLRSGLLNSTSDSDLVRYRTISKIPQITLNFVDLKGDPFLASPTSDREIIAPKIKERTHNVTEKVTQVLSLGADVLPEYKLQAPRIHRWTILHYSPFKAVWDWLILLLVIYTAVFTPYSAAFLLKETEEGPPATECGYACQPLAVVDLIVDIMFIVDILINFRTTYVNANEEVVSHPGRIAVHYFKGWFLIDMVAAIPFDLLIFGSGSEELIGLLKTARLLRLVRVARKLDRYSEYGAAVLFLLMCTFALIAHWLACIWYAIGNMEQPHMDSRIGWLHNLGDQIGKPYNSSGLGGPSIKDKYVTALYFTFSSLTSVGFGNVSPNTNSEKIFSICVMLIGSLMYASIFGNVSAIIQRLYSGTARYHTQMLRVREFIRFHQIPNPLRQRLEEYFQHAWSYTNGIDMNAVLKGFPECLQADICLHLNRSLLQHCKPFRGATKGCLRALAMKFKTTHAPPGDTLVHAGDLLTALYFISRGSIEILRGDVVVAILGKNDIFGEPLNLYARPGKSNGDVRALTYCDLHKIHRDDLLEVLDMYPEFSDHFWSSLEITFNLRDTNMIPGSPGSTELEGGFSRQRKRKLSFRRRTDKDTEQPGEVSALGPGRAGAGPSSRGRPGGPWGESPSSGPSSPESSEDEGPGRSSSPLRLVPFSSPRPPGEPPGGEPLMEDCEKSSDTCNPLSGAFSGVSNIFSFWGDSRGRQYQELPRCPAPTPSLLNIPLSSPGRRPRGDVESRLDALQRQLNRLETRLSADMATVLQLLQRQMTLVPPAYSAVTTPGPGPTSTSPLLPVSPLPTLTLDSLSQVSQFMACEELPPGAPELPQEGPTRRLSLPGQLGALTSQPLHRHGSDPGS
Sequence of Histamine H2 receptor (Homo sapiens) (P25021 whole entry): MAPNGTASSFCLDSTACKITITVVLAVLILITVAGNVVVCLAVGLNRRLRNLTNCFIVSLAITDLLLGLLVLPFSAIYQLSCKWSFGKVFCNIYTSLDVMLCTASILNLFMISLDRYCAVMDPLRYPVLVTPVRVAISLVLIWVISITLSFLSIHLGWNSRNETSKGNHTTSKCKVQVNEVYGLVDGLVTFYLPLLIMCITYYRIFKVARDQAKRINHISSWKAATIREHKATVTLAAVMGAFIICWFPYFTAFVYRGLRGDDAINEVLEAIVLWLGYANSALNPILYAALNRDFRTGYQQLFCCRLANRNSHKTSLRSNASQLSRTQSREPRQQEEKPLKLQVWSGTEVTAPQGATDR
Sequence of Histamine H4 receptor (Homo sapiens) (Q9H3N8 whole entry): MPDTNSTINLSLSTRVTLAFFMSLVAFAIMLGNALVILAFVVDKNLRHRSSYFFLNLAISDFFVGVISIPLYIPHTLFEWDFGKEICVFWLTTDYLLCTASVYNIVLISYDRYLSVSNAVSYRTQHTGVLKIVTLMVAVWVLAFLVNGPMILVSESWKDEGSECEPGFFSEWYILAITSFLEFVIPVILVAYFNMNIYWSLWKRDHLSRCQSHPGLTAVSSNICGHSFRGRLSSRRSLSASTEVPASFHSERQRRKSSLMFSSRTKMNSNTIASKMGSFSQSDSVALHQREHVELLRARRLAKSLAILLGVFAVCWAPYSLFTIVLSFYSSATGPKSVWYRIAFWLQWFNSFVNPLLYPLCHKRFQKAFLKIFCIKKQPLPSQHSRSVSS
Sequence of Histamine H1 receptor (Homo sapiens) (P35367 whole entry): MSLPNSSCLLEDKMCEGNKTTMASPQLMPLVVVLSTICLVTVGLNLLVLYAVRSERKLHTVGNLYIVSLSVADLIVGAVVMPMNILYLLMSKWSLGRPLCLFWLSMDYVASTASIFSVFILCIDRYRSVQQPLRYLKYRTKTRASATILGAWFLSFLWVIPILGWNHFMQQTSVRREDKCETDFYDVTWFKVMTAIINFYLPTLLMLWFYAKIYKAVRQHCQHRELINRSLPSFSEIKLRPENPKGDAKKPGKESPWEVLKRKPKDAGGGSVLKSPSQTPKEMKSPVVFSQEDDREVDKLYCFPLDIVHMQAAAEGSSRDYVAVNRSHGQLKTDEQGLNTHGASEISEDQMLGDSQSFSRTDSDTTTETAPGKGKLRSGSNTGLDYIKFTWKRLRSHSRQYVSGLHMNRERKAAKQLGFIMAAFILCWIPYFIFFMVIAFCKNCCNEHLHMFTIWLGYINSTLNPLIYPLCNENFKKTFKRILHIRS

Row | SMILES | half-life [1] | half-life [2] | Ki (Histamine H3 receptor [4]) | IC50 [7] | Ki (Histamine H3 receptor [10]) | half-life [11] | IC50 [12] | Vd [13] | Tmax [14] | clearance [15] | Cmax [16] | AUC [17] | half-life [18] | bioavailability [19] | Kp at 6 h [20] | further results
1 | Cc1nn(C)c(=O)cc1-c1ccc(OC2CCN(C3CCC3)CC2)cc1 | > 0.667 h | > 0.667 h | 8 nM | > 30000 nM | 4 nM | > 0.667 h |  |  |  |  |  |  |  |  |  | Cmax [3]: 107 ng/mL; AUC (Rattus norvegicus [5]): 320 ng·h/mL; bioavailability [6]: 19%; AUC [8]: 337 ng·h/mL; Cmax (Rattus norvegicus [9]): 68 ng/mL
2 | Cc1cccnc1-n1nc(C)c(-c2ccc(OC3CCN(C4CCC4)CC3)cc2)cc1=O |  |  | 17 nM | > 30000 nM | 6 nM |  | > 30000 nM | 1.1 L/kg | 2.3 h | 11 mL/min/kg | 505 ng/mL | 1860 ng·h/mL | 1.1 h | 23% | 1 | 
3 | Cc1nn(-c2ccccn2)c(=O)cc1-c1ccc(OC2CCN(C3CCC3)CC2)cc1 | > 0.667 h | > 0.667 h | 9 nM | > 30000 nM | 3 nM | > 0.667 h |  | 1.4 L/kg | 3.2 h | 13 mL/min/kg | 287 ng/mL | 1500 ng·h/mL | 1.3 h | 22% | 1.6 | inhibition [21]: < 30%; inhibition [22]: < 30%; inhibition [23]: < 30%; IC50 [24]: 340 nM
4 | Cc1cccc(-n2nc(C)c(-c3ccc(OC4CCN(C5CCC5)CC4)cc3)cc2=O)n1 |  |  | 10 nM | > 30000 nM | 4 nM |  | > 30000 nM | 1.7 L/kg | 2 h | 16 mL/min/kg | 332 ng/mL | 1270 ng·h/mL | 1.1 h | 20% | 1.6 | 
5 | Cc1nn(-c2ccsc2)c(=O)cc1-c1ccc(OC2CCN(C3CCC3)CC2)cc1 |  |  | 8 nM |  | 3 nM |  |  |  |  |  |  |  |  |  |  | 
